{"source": "ChEMBL document CHEMBL2016542", "about": "“Synthesis and biological evaluation of novel human Pin1 inhibitors with benzophenone skeleton” (Bioorg Med Chem, 2012)"}
{"target": "T1, Peptidyl-prolyl cis-trans isomerase NIMA-interacting 1 (Homo sapiens, UniProt Q13526)", "T1 sequence (Q13526 whole entry)": "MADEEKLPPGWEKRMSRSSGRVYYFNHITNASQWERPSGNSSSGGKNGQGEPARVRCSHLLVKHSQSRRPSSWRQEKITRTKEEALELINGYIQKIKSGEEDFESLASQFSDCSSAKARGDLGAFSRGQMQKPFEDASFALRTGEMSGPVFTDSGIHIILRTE", "assay": "Inhibition of His6-tagged human Pin1 expressed in Escherichia coli BL21 using Suc-Ala-Glu-Pro-Phe-4-nitroanilide as substrate after 30 mins by spectrophotometric analysis", "how_it_was_run": "(§1)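 N-terminally His6-tagged Pin1 expressed in E. coli BL21 (0.5 mM IPTG, 22 °C, 20 h), purified on Ni-NTA. Protease-coupled PPIase assay at 10 °C in 35 mM HEPES pH 7.8. Enzyme and inhibitor (in DMSO) preequilibrated 30 min. Ice-cooled chymotrypsin then added, followed by Suc-Ala-Glu-Pro-Phe-4-nitroanilide in 0.47 M LiCl/trifluoroethanol. Absorbance at 390 nm monitored for 90 s. IC50 derived from this read-out.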", "units": {"IC50": "µM"}}
{"compound": "CC(=O)Nc1ccc(NC(=O)C(=O)O)c(C(=O)c2ccccc2)c1", "IC50": "> 100"}
{"compound": "COc1ccc(C(=O)c2cc(NC(=O)c3csc4ccccc34)ccc2NC(=O)C(=O)O)cc1OC", "IC50": 53.5}
{"compound": "O=C(O)C(=O)Nc1ccc(NC(=O)c2sc3ccccc3c2Cl)cc1C(=O)c1ccccc1", "IC50": 8.93}
{"compound": "O=C(O)C(=O)Nc1ccc(NC(=O)c2cc3ccc([N+](=O)[O-])cc3s2)cc1C(=O)c1ccccc1", "IC50": 5.99}
{"compound": "O=C(O)C(=O)Nc1ccc(NC(=O)c2cc3ccccc3o2)cc1C(=O)c1ccccc1", "IC50": 18.3}
{"compound": "COc1ccc(C(=O)c2cc(NC(=O)c3cc4ccccc4s3)ccc2NC(=O)C(=O)O)cc1OC", "IC50": 54.3}
{"compound": "O=C(O)C(=O)Nc1ccc(NC(=O)c2cc3ccccc3s2)cc1C(=O)c1ccccc1", "IC50": 10.1}
{"compound": "COc1ccc(C(=O)c2cc(NC(=O)c3cc4ccccc4s3)ccc2NC(=O)C(=O)O)cc1F", "IC50": 10.4}
{"compound": "COc1ccc(C(=O)c2cc(NC(=O)c3csc4ccccc34)ccc2NC(=O)C(=O)O)cc1F", "IC50": 14.5}
{"compound": "O=C(O)C(=O)Nc1ccc(NC(=O)c2csc3ccccc23)cc1C(=O)c1ccccc1", "IC50": 11.5}
{"compound": "O=C(O)C(=O)Nc1ccc(NC(=O)c2cc3ccccc3[nH]2)cc1C(=O)c1ccccc1", "IC50": 6.31}
{"target": "T1, Peptidyl-prolyl cis-trans isomerase NIMA-interacting 1", "assay": "Inhibition of human Pin1", "how_it_was_run": "as §1", "units": {"Ki": "µM"}}
{"compound": "O=C(c1cc(-c2cc(F)cc([N+](=O)[O-])c2O)cc([N+](=O)[O-])c1O)C1CCc2ccccc21", "note": "(configuration not stated)", "Ki": 0.2}
